Source: PubChem
Only some compounds are listed: those with a hit (about 5.1% of all), similar ones and a draw of the others.
APP 5'UTR act = activators of APP 5'UTR luciferase reporter, primary screen, SH-SY5Y cells | SH-SY5Y APP 5'UTR luciferase reporter, luminescence; zero percent = DMSO vehicle wells | activation, % at 2 µM | actives 1% (n = 190,000) | AID 1276, 2008;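 active means activation above a set limit, based on mean plus 3 SD of controls, cut at about 140% in these data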
STAT3 activator = IL-6 driven STAT3 reporter potentiators, primary screen, U3A cells, luciferase, luminescence, MLSCN library; IL-6 STAT3-luciferase reporter; 100% = signal with IL-6 EC80 alone; activation (% of control), % at 5.6 µM; actives 0.91% (n = 190,000);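 active means activation above the screen-wide mean of compound activation plus 3 SD, cut at about 130% in these data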;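 further: 0% = background luminescence of wells with medium and substrate only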
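Material: STAT1-lacking human U3A cells, STAT3 luciferase reporter | Benchmarks: IL-6-only wells as 100% reference | Probe or stimulus: IL-6 (33 ng/mL) | Timing: Compound 1 h, then IL-6 6 h at 37 °C | Detection: Luminescence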
STAT1 activator = STAT1 signaling activators, primary screen, cell-based, HTS, luciferase reporter; NIH 3T3 STAT1-luciferase reporter, IFN-gamma, luminescence; 100% = IFN-gamma alone, no compound; activation (% of control), % at 5.5 µM; actives 2.6% (n = 200,000);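 active means activation above the screen-wide mean activation plus 3 SD, cut at about 130% in these data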;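 further: raw ratio to IFN-gamma control signal so 100% means no change and 0% no light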
STAT3 blocker = IL-6 driven STAT3 reporter inhibitors, primary screen, U3A cells, luciferase, luminescence, MLSCN library. IL-6 STAT3-luciferase reporter; host cell line lacks STAT1. inhibition, % at 5.5 µM. actives 0.89% (n = 190,000). AID 862, 2007;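 active means inhibition above the mean inhibition across all screened compounds plus 3 SD, cut at about 44% in these data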;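 further: 0% = DMSO only wells and 100% = 100 µM nifuroxazide control wells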
STAT1 inh = STAT1 signaling inhibitors, primary screen, cell-based, HTS, luciferase reporter; NIH 3T3 STAT1-luciferase reporter, IFN-gamma, luminescence; inhibition, % at 5.5 µM; actives 0.35% (n = 200,000);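 active means inhibition above a set limit, the mean inhibition across all tested compounds plus 3 SD, cut at about 34% in these data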;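 further: 0% = IFN-gamma with DMSO and 100% = IFN-gamma with 300 µM nifuroxazide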
NF-kB neuron act = activators of NF-kB expression in neurons, primary screen, cell-based, HTS. actives 1.6% (n = 190,000). human neuronal cells, NF-kB reporter expression; stronger effect = higher value. fold change at 12.5 µM; in the data active means fold change above about 3.3
* = called active by the depositor; . = no result given.

SMILES | APP 5'UTR act | STAT3 activator | STAT1 activator | STAT3 blocker | STAT1 inh | NF-kB neuron act
CNC(=O)c1ccsc1NC(=O)c1sc2ccccc2c1Cl | 47 | 103 | 124 | -4 | -27 | 1.1
C=CCN(c1ccccc1)S(=O)(=O)c1ccc(Cl)c(C(=O)OCC(=O)c2[nH]c(C)c(C(C)=O)c2C)c1 | -3 | 109 | 97 | -11 | 3 | 0.99
CCOc1ccc2nc(N/C(N)=N/C(=S)Nc3ccc(C)c(C)c3)nc(C)c2c1 | -5 | 95 | 91 | 4 | 11 | 1.1
O=c1[nH]c(=O)n([C@H]2C[C@H](O)[C@@H](CO)O2)cc1C(F)(F)F | -59 | 103 | 109 | 0 | -10 | 5.4*
Cc1cc(=O)oc2c(CN3CC(C)OC(C)C3)c(O)c(Cl)cc12 (configuration not stated) | 7 | 91 | 105 | 18 | -8 | 1
Cc1cc(N2CCCCC2)n2nc(C)c(-c3ccccc3)c2n1 | 1 | 99 | 108 | 4 | -9 | 1.4
O=C(Nc1cccnc1)c1cccnc1 | 6 | 103 | 97 | 1 | 1 | 0.93
CC(=O)Nc1cccc(-c2csc(Nc3ccccn3)n2)c1 | 184* | 87 | 143* | 18 | -49 | 5.4*
O=C(COn1nnc2ccccc21)NCC1CCCCC1 | 6 | 109 | 129* | -7 | -31 | 1.9
O=C1CCCCC1Sc1nnc(-c2ccc3c(c2)OCO3)o1 (configuration not stated) | 178* | 13 | 18 | 105* | 87* | 1.1
Cc1ccc(-c2nnc(SCc3ccccc3F)o2)cc1 | 142* | 93 | 135* | 12 | -38 | 7.3*
O=C(Nc1cc(C(F)(F)F)ccc1N1CCOCC1)c1cccs1 | 0 | 106 | 93 | -7 | 8 | 1.3
Cc1cc(C)cc(Oc2ccc(NC(=O)C3CC=CCC3C(=O)O)cc2)c1 (configuration not stated) | 5 | 95 | 97 | 11 | 0 | 1.2
Cc1nnc(NC(=O)C2COc3ccccc3O2)s1 (configuration not stated) | 19 | 116 | 129* | -14 | -33 | 1.6
O=C1CC(N2CCC(O)(c3ccc(Br)cc3)CC2)C(=O)N1c1ccc(Cl)cc1 (configuration not stated) | -3 | 100 | 103 | -3 | -3 | 0.92
O=C(CCNc1ccc(Cl)cc1)c1cccs1 | 4 | 110 | 130* | -8 | -34 | 2.1
Cc1cccc(/C=N/Nc2nncc3ccccc23)c1 | 208* | 32 | 51 | 84* | 52* | 1.1
O=C1NC(=S)N/C1=C/C=C/c1ccccc1 | 0 | 92 | 134* | 14 | -34 | 2.5
CC(C)N1CCC2(CC1)N=C(c1ccc3c(c1)OCO3)CC(c1cc(Cl)ccc1O)N2 (configuration not stated) | 53 | 102 | 86 | 2 | 15 | 4.7*
O=C(CCl)N=c1sccn1Cc1cccc2ccccc12 | -13 | 34 | 14 | 81* | 92* | 0.08
O=C(c1cc(-c2ccccc2)nc2ccccc12)N1CCc2ccccc2C1 | 16 | 106 | 96 | -9 | 4 | 0.86
CCN1C/C(=C/c2ccc(N3CCOCC3)cc2)C(=O)/C(=C/c2ccc(N3CCOCC3)cc2)C1 | -7 | 111 | 103 | -6 | -3 | 5.3*
CCOc1ccc2nc(NC(=O)c3cccnc3)sc2c1 | 111 | 106 | 132* | -2 | -37 | 2.5
COC(=O)c1[nH]c2ccccc2c1NC(=O)CN1CCCCCC1 | 2 | 104 | 93 | -1 | 7 | 0.56
CCN(c1ccc(N=Cc2c(O)n(Cc3ccc(OC)cc3)c(=O)c3ccccc23)cc1)C(C)C | 11 | 102 | 101 | 8 | -3 | 1
SMILES | APP 5'UTR act | STAT3 activator | STAT1 activator | STAT3 blocker | STAT1 inh | NF-kB neuron act
CN(C)c1ccc(/C=N/NC(=O)c2ccnn2C)cc1 | 46 | 87 | 122 | 21 | -26 | 4.4*
COc1ccc(-c2nc(-c3ccncc3)no2)cc1OC | 78 | 117 | 132* | -16 | -32 | 1.1
Cn1cc([N+](=O)[O-])c(C(=O)N(Cc2ccccc2)Cc2ccccc2)n1 | -2 | 100 | 104 | 2 | -4 | 1.2
CCOC(=O)CCNC(=O)N1CCCC(CNS(=O)(=O)c2cccs2)C1 (configuration not stated) | -5 | 96 | 101 | 12 | -3 | 1.1
CCOn1c(SCC)nc2ccccc2c1=O | -10 | 115 | 94 | -12 | 7 | 1.8
Cc1cc(OC(=O)c2ccccc2Br)cc(=O)n1C | -1 | 83 | 65 | 26 | 39* | 0.96
O=C(O)CC(NC(=O)Cc1ccc(Cl)cc1)c1ccco1 (configuration not stated) | 6 | 99 | 100 | 7 | 1 | 1.3
Cc1nc2c(-c3ccc(F)cc3)cnn2c2c1CCC2 | 32 | 107 | 130* | 3 | -35 | 1.8
O=C(O)c1ccc(NC(=O)c2cn(-c3ccccc3)nc2-c2ccccc2)cc1 | 13 | 118 | 146* | -12 | -52 | 0.97
CCN1/C(=C/C(C)=C/c2sc3ccccc3[n+]2CC)Sc2ccccc21 | -67 | 21 | 57 | 96* | 45* | 0.11
CCOC(=O)COc1ccc2ccccc2c1/C=C/[N+](=O)[O-] | -62 | 91 | 102 | 8 | -2 | 2
Cc1ccc(OCc2nc(-c3ccccn3)no2)c(Br)c1 | 150* | 34 | 56 | 83* | 48* | 4.4*
CCOC(=O)/C(C#N)=C/c1cc(C)n(-c2ccc(C)cc2)c1C | 33 | 120 | 148* | -24 | -53 | 1.3
O=C(Oc1ccc(-c2cnc3ccccc3n2)cc1)c1cccc([N+](=O)[O-])c1 | 116 | 112 | 118 | -9 | -20 | 1.9
Cc1ccc(NC(=O)COC(=O)c2ccco2)cc1 | 15 | 101 | 103 | 2 | -5 | 1.1
O=[N+]([O-])c1cc(O)c2ncccc2c1 | -29 | 128 | 97 | -27 | 5 | 5.8*
Cc1cccc2sc(NC(=O)C3CCCO3)nc12 (configuration not stated) | 32 | 93 | 126 | 10 | -35 | 2.2
CCCSc1ccc2nc(-c3ccccc3)cn2c1 | 98 | 15 | 31 | 103* | 79* | 1.2
Cc1ccc(C(=O)N/C(=C\c2ccccc2)C(=O)NCc2cccnc2)cc1 | 10 | 106 | 102 | -4 | -2 | 1
O=C(CCc1ccccc1)Nc1ccc2ccccc2n1 | 140* | 104 | 149* | 0 | -56 | 5.3*
Nc1ccccc1Nc1cc(-c2ccccc2)nn1-c1ccccc1 | -3 | 99 | 109 | 4 | -10 | 1.2
CC(=O)Nc1ccc2c(c1)ncn2-c1ccc(C)cc1 | 225* | 97 | 146* | 5 | -48 | 5.1*
